The values that follow come from ChEMBL document CHEMBL1212912, “Phenylsulfonylfuroxans as modulators of multidrug-resistance-associated protein-1 and P-glycoprotein” (J Med Chem, 2010).

Calls of active or inactive are those of the source. The calls are words filed in the database; no cut-off is given here.

The subject of data set [1] is MDCK. Briefly: Inhibition of Pgp-mediated doxorubicine accumulation in MDCK cells assessed as nitreated-Pgp level at 10 uM by immunoprecipitation. Type of data set: cell-based. To be noted: Canis lupus familiaris.
Data set [2] concerns the target ATP-dependent translocase ABCB1 (Homo sapiens, UniProt P08183). Kind of data set: Inhibition of MDR1 expressed in MDCK cells assessed as calcein AM accumulation by fluorescence assay. Type of data set: cell-based. In a few lines:
(§1)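 MDCK cells overexpressing MRP1 or MDR1 (P-gp) were seeded at 50,000/well and grown to confluence overnight. Compound in medium was added for 30 min at 37°C, then calcein-AM (2.5 µM final, in PBS) for 30 min. Cells were washed 3× with ice-cold PBS and fluorescence read at ex 485/em 535 nm. The increase over untreated basal level was fitted against log[dose] to give EC50.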

The target in data set [3] is Multidrug resistance-associated protein 1 (Homo sapiens, UniProt P33527). Kind of data set: […] MRP1 expressed in MDCK cells assessed as calcein AM accumulation by fluorescence assay. Type of data set: cell-based. In a few lines:
as §1

Data set [4] deals with MDCK. Briefly: Antiproliferative activity against MDCK cells at 10 uM by MTT assay. The conditions noted are these: dog. Type of data set: cell-based, Canis lupus familiaris. In outline: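 MDCK-MDR1 cells grown in DMEM high glucose with 10% FBS and 2 mM glutamine at 37°C in 5% CO2. Seeded at 20000 cells/well, then treated next day with compound at 10 μM with solvent controls. MTT 0.5 mg/mL added after 24 or 48 h and incubated 3 h at 37°C. Formazan dissolved in DMSO; absorbance read at 570 and 630 nm.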
On the technique in general: Tetrazolium dyes change colour on reduction, which living cells bring about.

Sequence of ATP-dependent translocase ABCB1 (P08183 whole entry): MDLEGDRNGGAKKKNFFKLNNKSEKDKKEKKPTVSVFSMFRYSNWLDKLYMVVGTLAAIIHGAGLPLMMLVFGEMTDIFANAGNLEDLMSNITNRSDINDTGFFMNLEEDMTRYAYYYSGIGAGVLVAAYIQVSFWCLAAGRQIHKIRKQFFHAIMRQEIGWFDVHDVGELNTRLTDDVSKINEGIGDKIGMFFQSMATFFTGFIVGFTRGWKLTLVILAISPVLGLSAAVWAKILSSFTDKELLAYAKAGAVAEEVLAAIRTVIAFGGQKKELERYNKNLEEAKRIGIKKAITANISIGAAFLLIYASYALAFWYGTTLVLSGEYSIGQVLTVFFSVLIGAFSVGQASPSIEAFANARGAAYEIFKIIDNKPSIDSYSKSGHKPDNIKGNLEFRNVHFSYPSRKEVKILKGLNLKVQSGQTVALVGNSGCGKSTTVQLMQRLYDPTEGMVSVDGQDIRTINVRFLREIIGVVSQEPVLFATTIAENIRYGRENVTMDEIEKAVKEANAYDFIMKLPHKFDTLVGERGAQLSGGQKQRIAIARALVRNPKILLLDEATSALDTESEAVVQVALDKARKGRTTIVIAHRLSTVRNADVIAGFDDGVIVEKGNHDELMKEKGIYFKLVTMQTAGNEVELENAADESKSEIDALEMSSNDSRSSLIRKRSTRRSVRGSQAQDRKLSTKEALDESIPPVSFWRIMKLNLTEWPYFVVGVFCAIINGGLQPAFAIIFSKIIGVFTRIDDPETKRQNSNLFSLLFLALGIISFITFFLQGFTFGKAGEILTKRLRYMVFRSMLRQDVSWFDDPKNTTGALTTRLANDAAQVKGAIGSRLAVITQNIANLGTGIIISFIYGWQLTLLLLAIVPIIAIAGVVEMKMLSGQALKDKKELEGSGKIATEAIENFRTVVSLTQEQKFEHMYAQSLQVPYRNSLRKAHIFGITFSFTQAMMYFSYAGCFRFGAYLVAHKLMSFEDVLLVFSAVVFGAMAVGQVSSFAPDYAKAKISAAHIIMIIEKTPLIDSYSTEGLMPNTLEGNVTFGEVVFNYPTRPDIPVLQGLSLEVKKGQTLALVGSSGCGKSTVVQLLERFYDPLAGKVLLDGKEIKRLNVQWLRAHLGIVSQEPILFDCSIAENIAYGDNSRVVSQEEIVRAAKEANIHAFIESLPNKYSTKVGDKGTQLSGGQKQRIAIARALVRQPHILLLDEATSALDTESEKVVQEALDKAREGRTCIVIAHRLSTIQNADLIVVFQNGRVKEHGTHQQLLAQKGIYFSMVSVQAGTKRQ
Sequence of Multidrug resistance-associated protein 1 (P33527 whole entry): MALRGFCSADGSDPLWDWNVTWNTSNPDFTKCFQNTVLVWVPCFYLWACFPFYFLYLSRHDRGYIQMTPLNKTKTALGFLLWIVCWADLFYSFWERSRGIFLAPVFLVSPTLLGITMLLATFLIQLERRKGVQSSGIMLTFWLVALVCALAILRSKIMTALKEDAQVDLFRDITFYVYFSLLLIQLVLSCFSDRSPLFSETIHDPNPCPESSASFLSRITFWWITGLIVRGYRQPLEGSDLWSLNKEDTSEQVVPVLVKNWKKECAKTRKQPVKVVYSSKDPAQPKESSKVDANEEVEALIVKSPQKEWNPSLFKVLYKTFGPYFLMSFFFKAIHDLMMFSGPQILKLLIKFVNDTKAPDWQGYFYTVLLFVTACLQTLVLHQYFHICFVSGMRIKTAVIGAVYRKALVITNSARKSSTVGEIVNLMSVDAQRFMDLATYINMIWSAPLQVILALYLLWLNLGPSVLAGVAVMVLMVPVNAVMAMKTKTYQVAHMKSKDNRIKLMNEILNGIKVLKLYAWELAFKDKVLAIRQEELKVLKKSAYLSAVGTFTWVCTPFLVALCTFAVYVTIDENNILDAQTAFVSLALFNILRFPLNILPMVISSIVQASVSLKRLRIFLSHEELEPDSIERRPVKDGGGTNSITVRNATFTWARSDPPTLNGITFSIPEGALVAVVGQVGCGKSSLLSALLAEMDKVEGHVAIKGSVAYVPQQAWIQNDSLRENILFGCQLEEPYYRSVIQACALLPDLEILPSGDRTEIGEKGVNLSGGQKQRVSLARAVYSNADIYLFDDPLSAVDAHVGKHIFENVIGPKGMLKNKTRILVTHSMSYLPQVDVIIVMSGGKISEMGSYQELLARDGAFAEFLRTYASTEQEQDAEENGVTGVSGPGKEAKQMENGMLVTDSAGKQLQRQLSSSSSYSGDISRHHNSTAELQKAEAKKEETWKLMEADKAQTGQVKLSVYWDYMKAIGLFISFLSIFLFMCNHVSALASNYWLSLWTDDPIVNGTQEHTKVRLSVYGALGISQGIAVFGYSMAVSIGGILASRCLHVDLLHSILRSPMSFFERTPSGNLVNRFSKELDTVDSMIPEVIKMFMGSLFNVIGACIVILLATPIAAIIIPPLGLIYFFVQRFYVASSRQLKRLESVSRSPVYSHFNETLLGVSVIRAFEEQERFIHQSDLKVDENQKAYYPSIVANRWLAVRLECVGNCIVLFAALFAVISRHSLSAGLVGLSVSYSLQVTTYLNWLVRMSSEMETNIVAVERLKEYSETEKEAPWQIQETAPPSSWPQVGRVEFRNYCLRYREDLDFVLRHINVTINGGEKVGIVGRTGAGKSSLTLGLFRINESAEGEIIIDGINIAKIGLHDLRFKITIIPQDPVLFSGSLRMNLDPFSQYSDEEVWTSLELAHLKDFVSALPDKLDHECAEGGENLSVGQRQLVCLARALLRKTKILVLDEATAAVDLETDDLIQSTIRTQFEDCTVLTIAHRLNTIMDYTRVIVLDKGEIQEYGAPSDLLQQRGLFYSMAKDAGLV

By EC50 is commonly meant the concentration giving half of the maximal effect. `CCCCCCOc1no[n+]([O-])c1S(=O)(=O)c1ccccc1`: in the data set on MDCK [1], the result was Active. The EC50 in data set [2] is 3.35 µM; in data set [3], 12 µM.
Turning to `[O-][n+]1onc(-c2ccccc2)c1-c1ccccc1`, the EC50 in data set [2] was > 100 µM.
As for `N#Cc1no[n+]([O-])c1S(=O)(=O)c1ccccc1`, the EC50 is 7.4 µM in data set [2] and 29.5 µM in data set [3].
Consider `CCOc1no[n+]([O-])c1S(=O)(=O)c1ccccc1`, for which the EC50 in data set [2] is 12 µM; in data set [3] it was 49.1 µM.
For the compound `CCCCOc1no[n+]([O-])c1S(=O)(=O)c1ccccc1`, in the data set with MDCK [1], the result was Active. Besides, the figures for the EC50 in data set [2] and in data set [3] were 2.26 µM and 7.61 µM, respectively.
As for `Nc1c(-c2ccccc2)no[n+]1[O-]`, in data set [2], the EC50 was > 100 µM.
`O=S(=O)(c1ccccc1)c1no[n+]([O-])c1-c1ccccc1`: the EC50 in data set [2] was 46 µM.
Regarding `CC(C)Oc1no[n+]([O-])c1S(=O)(=O)c1ccccc1`, the EC50 in data set [2] is 2.15 µM; in data set [3] it was 63 µM. This compound also showed an Activity in the data set on MDCK [4] of 30%.
With `O=S(=O)(c1ccccc1)c1c(Oc2ccccc2)no[n+]1[O-]`, the values for the EC50 in data set [2] and in data set [3] were 20.5 µM and 13.6 µM, respectively.
Taken in the same sequence, the figures for `N#Cc1c(S(=O)(=O)c2ccccc2)no[n+]1[O-]` were 55.4 µM and 72 µM.
Regarding `CC1(C)CCC(C)(C)c2cc(-c3cc(-c4ccc(C(=O)O)cc4)no3)ccc21`, the EC50 in data set [2] is 1.5 µM.
Turning to `O=S(=O)(c1ccccc1)c1no[n+]([O-])c1S(=O)(=O)c1ccccc1`, the EC50 in data set [2] was 3 µM; in data set [3] it was 15.1 µM.
With `NS(=O)(=O)c1c(-c2ccccc2)no[n+]1[O-]`, the EC50 in data set [2] is > 100 µM.
`Cc1c(-c2ccccc2)no[n+]1[O-]`: in data set [2], the EC50 is > 100 µM.
Consider `NC(=O)c1no[n+]([O-])c1S(=O)(=O)c1ccccc1`, for which the EC50 in data set [2] was 50 µM; in data set [3] it was 85.8 µM.
Consider `Cc1no[n+]([O-])c1S(=O)(=O)c1ccccc1`, for which the EC50 in data set [2] is 28.3 µM.
Same read-out and setting: the same measure for `Cc1no[n+]([O-])c1-c1ccccc1`: > 100 µM; for `CCCCCCCCCCOc1no[n+]([O-])c1S(=O)(=O)c1ccccc1`: 3.31 µM.
Same read-out and setting: the same measure for `CCCCCCCCOc1no[n+]([O-])c1S(=O)(=O)c1ccccc1`: 4.6 µM; for `COc1c(-c2ccccc2)no[n+]1[O-]`: > 100 µM.
Regarding `Cc1c(S(=O)(=O)c2ccccc2)no[n+]1[O-]`, in data set [2], the EC50 was > 100 µM.
Regarding `NC(=O)c1c(-c2ccccc2)no[n+]1[O-]`, the EC50 in data set [2] was > 100 µM.
With `NC(=O)c1no[n+]([O-])c1-c1ccccc1`, the EC50 in data set [2] is > 100 µM.
In the case of `Nc1no[n+]([O-])c1-c1ccccc1`, the EC50 in data set [2] was > 100 µM.
On the same count and under the same terms, the same measure for `N#Cc1no[n+]([O-])c1-c1ccccc1`: > 100 µM; for `NC(=O)c1c(S(=O)(=O)c2ccccc2)no[n+]1[O-]`: 52.6 µM; for `CCCCCCOc1nonc1S(=O)(=O)c1ccccc1`: 32.2 µM.
In the case of `CCCCOc1nonc1S(=O)(=O)c1ccccc1`, the EC50 in data set [2] was 49.7 µM.
For the compound `O=[N+]([O-])c1c(-c2ccccc2)n[o+]n1[O-]`, the 50% effective concentration (EC50) was 53 µM in data set [2] and 45 µM in data set [3].
As for `NS(=O)(=O)c1no[n+]([O-])c1-c1ccccc1`, in data set [2], the EC50 is > 100 µM.
Consider `COc1no[n+]([O-])c1-c1ccccc1`, for which, in data set [2], the EC50 was > 100 µM.
`CCC(C)Oc1no[n+]([O-])c1S(=O)(=O)c1ccccc1` (stereo not drawn): the values for the EC50 in data set [2] and in data set [3] were 2.23 µM and 46 µM, respectively. The compound further showed an Activity in the data set with MDCK [4] of 45%.
On to `O=S(=O)(c1ccccc1)c1c(-c2ccccc2)no[n+]1[O-]`, for which, in data set [2], the EC50 was 10 µM.
